# Results collected from several papers.
# Lines come from different studies, so protocols differ.
# ABCG2: Broad substrate specificity ATP-binding cassette transporter ABCG2 (ABCG2, Homo sapiens, UniProt Q9UNQ0)
Structure (SMILES),tested on,assay,test system,conditions,quantity,result
O=C(N/N=C/c1ccc2ccccc2c1)c1ccc(O)c(O)c1,K562,cell growth or viability,,,IC50,28.9 µM
CCOC(=O)[C@@]12C[C@@H]1[C@@H](n1ccc3c(NC)nc(C#Cc4ccc(Cl)s4)nc31)[C@H](O)[C@@H]2O,,,"male Sprague-Dawley rat, plasma","oral, 1 mg/kg, 2 h",concentration,5.92 ng/mL
C/C(O)=C(\C#N)C(=O)Nc1ccc(C(F)(F)F)cc1,ABCG2,,Caco-2,"1 µM, 2 h, pH 7.4",efflux ratio,6.06
O=C(O)c1cc(Br)c(O)c(Br)c1,K562,cell growth or viability,,,IC50,> 432 µM
O=C(O)CSc1nnc(Br)n1-c1ccc(C2CC2)c2ccccc12,ABCG2,"transporter uptake, inhibitor",Caco-2,"30 µM, 2 h",inhibition,27%
C[C@@H]1Cn2ncc(-c3ccc(C(=O)N4CCCc5ccccc54)cc3)c2CN1C(=O)Cc1ccccc1,ABCG2,,"dog, MDCK-MDR1",,Papp B→A,16 ×10⁻⁶ cm/s
CCc1cc(C(=O)NC)c2nccc(N3CCc4c(cc(Cn5ccnc5)cc4-c4cn(C)nc4C(F)(F)F)C3=O)c2c1,,,"male Sprague-Dawley rat, plasma","intravenous, 3 mg/kg",half-life,48 min
COc1cc(/C=N\NC(=O)c2ccc(Br)cc2)ccc1OC(=O)c1cccs1,K562,cell growth or viability,,,IC50,32.4 µM
CCc1cc(-c2noc(-c3cc(OC)nc(C4CCCC4)c3)n2)cc(C)c1OC[C@@H](O)CO,,,"Wistar rat, plasma","oral, 1 mg/kg, 3 h, single dose",concentration,62.7 ng/mL
"CO[C@H](C(=O)N1Cc2c(-c3ccc(C(=O)N4CCCc5ccccc54)cc3)cnn2C[C@H]1C(C)C)c1cnn(C)c1 (single isomer, unassigned)",ABCG2,,"dog, MDCK-MDR1",,Papp B→A,26.1 ×10⁻⁶ cm/s
COc1cccc(-c2n[nH]c(SCc3ccccn3)n2)c1OC,,,"female Sprague-Dawley rat, plasma","oral, 100 mg/kg, 1 h, single dose",concentration,62200 ng/mL
COc1ccc2c(c1)CCc1c(C(=O)NCCc3nc4cc(C)ccc4[nH]3)n[nH]c1-2,K562,cell growth or viability,,,IC50,< 1.32 µM
Cc1noc(C)c1Cn1cc(N2C(=O)CN(Cc3cccc(O)c3)C2=O)cn1,,,"male Sprague-Dawley rat, plasma","oral, 100 mg/kg, 15 min",concentration,26.7 ng/mL
Cc1n[nH]c(CC(=O)N2Cc3c(-c4ccc(C(=O)N5CCCc6ccccc65)cc4)cnn3C[C@H]2C)n1,ABCG2,,"dog, MDCK-MDR1",,Papp B→A,14.1 ×10⁻⁶ cm/s
C/N=C(/NC)c1ccc(NC(=O)/C=C/c2ccc(/C=C/C(=O)Nc3ccc(/C(=N\C)NC)cc3)cc2)cc1,K562,cell growth or viability,,,IC50,4.31 µM
COc1ccc2c(=O)n(C)c(-c3ccccc3)nc2c1,,,"male Sprague-Dawley rat, lung","oral, 30 mg/kg, 15 min, single dose",concentration,15.3 ng/g
COC(=O)/C(C#N)=C1\Nc2ccccc2O1,K562,cell growth or viability,,,IC50,20.7 µM
C[C@H](C(=O)N1Cc2c(-c3ccc(C(=O)N4CCCc5ccccc54)cc3)cnn2C[C@H]1C)c1ccccc1,ABCG2,,"dog, MDCK-MDR1",,Papp B→A,8.4 ×10⁻⁶ cm/s
